Measured values reported in PMC9293343 (Chemmedchem, 2021).

Experiments:
[1] = target: T1, Neh1 (residues 445–523, Neh1‐ΔLZIP) domain of NRF2 (Homo sapiens, UniProt Q16236); assay: 1H-15N HSQC small-molecule titration; type: binding
T1 sequence (Q16236 445-523): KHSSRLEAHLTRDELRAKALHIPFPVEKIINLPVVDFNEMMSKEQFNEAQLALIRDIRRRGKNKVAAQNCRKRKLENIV
How it was run: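 15N-labelled human NRF2 residues 445–523 were expressed in E. coli BL21(DE3) with TEV-cleaved MBP/His tags and used at 50 μM in 50 mM sodium phosphate pH 6.5, 150 mM NaCl, 1 mM DTT. Test compound (50 mM DMSO-d6 stock) was titrated to final 0.250, 0.750, 1.5 and 2.0 mM, with 1H-15N HSQC at each step. Combined 1HN/15N CSPs were fitted per residue by nonlinear least squares for KD.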

Neh1‐ΔLZIP = target: T2, Neh1‐ΔLZIP (Homo sapiens, UniProt Q16236); type: binding; settings: 0.750 mM compound 2, ARE DNA 0.10, 0.20, 0.30 mM, 50 μM protein
T2 sequence (Q16236 445-523): T1 sequence (Q16236 445-523)

Q: Which results are given for `O=C(O)COc1ccc(-c2ccccc2)cc1Br` [Compound 2, 2‐((3‐bromo‐[1,1’‐biphenyl]‐4‐yl)oxy)acetic acid]?
A: Kd ([1]; KD, from CSP values using equation (1), average over R499, D500, R503): 1700 ± 100 µM; chemical shift change of side chain amide nitrogen Nδ2 of N482, measured value ([1]; at approximately 50–60 % protein fraction bound): 0.64 ppm; CSP, backbone amide of N482 ([1]; upon addition of compound 2): 0.04 ppm; replacement of compound by ARE DNA (competition) (Neh1‐ΔLZIP): final spectrum which is very close to the spectrum of Neh1‐ΔLZIP bound to ARE
